Calls of active or inactive are those of the source.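 How the source made its calls, unless noted: active means fluorescence slope higher than the sample average by over 3 SD (cut at about -0.22 in these data, passing the limit was not always enough); inactive means the rest.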
Legend:
[1] = inhibitors of TNFa-induced NFkB p65 translocation, primary screen, imaging, HUVEC, MLSMR starter and 10KST1 sets (AID 438;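 active means inhibition above 20% together with a positive visual image hit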;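 further: compound added about 3h40 before a 20 min TNFalpha stimulation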;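 on inhibition: signal is the nuclear over cytoplasmic p65 intensity ratio per well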); details: HUVEC TNFa-induced p65 nuclear translocation; cell count: measured here: nuclei count (cytotoxicity indicator), at 2.08 µM; inhibition: at 2 µM, stronger effect = higher value, 0% TNFa-plus-vehicle, 100% no-TNFa wells
[2] = inhibitors of mutant huntingtin aggregation, primary screen, imaging, exon1htt(103Q)mCFP cells, high-content imaging (AID 483;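 active means visual image review flags a hit and inhibition of aggregation exceeds 20%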;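 further: compound exposure lasted 3 days before fixation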;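 on nuclei count: percent of the per-plate median nuclei count of sample wells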); details: exon1htt(103Q)mCFP cell line, aggregate imaging, at 2 µM; inhibition of aggregation: stronger effect = higher value; nuclei count: measured here: cell count, toxicity
[3] = inhibitors of E-selectin induction by TNFa, primary screen, imaging, HUVEC, immunofluorescence, MLSMR starter and 10KST1 sets (AID 487;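 active means visually confirmed hit in the image check and inhibition above 20%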;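 on inhibition: signal is fraction of cell area covered by stained E-selectin grains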;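 on nuclei count: 100% = median nuclei count of all wells on the same plate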); details: HUVEC TNFalpha-induced E-selectin immunofluorescence imaging, at 2 µM; inhibition: stronger effect = higher value; nuclei count: measured here: cell number, toxicity
[4] = biological target: Voltage-gated potassium channel subunit beta-2 (Rattus norvegicus) (UniProt P62483); assay: KvBeta enzyme negative modulators, primary screen, biochemical, NADPH fluorescence (AID 622); details: recombinant KvBeta, 4-cyanobenzaldehyde reduction, at 10 µM, stronger effect = higher value;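 further: slope of raw intensity against log time taken from 70 to 1610 s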
[5] = biological target: Voltage-gated potassium channel subunit beta-2 (Rattus norvegicus) (UniProt P62483); assay: KvBeta positive modulators, primary screen, biochemical, NADPH fluorescence (AID 623;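 active means NADPH fluorescence slope more negative than the mean of all samples by about 3 SD, 99.7% confidence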;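 further: fluorescence intensity change per second fitted from 20 to 320 s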); details: Recombinant KvBeta, NADPH fluorescence decrease slope, 10 min; at 10 µM; stronger effect = lower value
[6] = biological target: Alpha-2C adrenergic receptor (Homo sapiens) (UniProt P18825); assay: modulators of alpha2C/GIRK thallium flux, primary screen, cell-based, HEK293 alpha2C/GIRK1/2 (AID 624;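 active means fluorescence slope after compound addition differing from the mean of all screened samples at 99.7% confidence, in either direction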;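 further: slope of fluorescence ratio to pre-addition baseline per second over 15 to 24 s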); details: thallium flux BTC fluorescence, at 10 µM, actives lie on both sides
[7] = inhibitors of larval lipid processing in zebrafish, primary screen, whole organism, PED6 fluorescence, gall bladder and intestine (AID 686;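 active means a full or partial loss of lipid-probe fluorescence in the fish gall bladder, intestine or both, judged by eye; inactive means no fluorescence loss, or compound toxic to the fish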;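 further: larvae 5 to 7 days old with five fish per well; signal comes from phospholipase A2 cleavage of quenched PED6 carried via bile; overnight exposure to compound and PED6 before scoring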); details: Zebrafish larvae PED6 lipid processing, fluorescence scoring; screened at 20 µM (by protocol)
Method in brief: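 Also added: quenched phospholipase substrate PED6, 100 nM final, ingested by larvae; System: zebrafish larvae, 5-7 d; Quantity: 5 larvae per well; Compound: 20 µM single dose; Schedule: overnight compound and PED6 incubation; Read-out: visual per-well fluorescence inhibition score; Measured by: By-eye fluorescence microscopy; Medium: E3.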

[8] = inhibitors of Sendai virus-induced IRF3 signaling, primary screen, TLR/RLR signaling modifier project, cell-based, Sendai virus stimulus, luciferase, 10K MLSCN set (AID 602276;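 active means inhibition at or above 50% at 10 µM; inactive means inhibition below 50%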;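 further: firefly luciferase from ISG56 promoter only with Renilla not read in this screen; 0% = Sendai virus plus DMSO and 100% = medium plus DMSO without virus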); details: HEK293 RL24 IRF3 luciferase reporter, at 10 µM, stronger effect = higher value
[9] = inhibitors of poly I:C-induced TLR3 signaling, primary screen, cell-based, poly I:C stimulus, luciferase, 10K MLSCN set (AID 602277;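 active means inhibition of the reporter signal at or above 50%; inactive means inhibition below 50%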); details: HEK293-TLR3 RL24 IRF3 luciferase reporter, at 10 µM, stronger effect = higher value

Voltage-gated potassium channel subunit beta-2 (Rattus norvegicus), sequence (P62483 whole entry, looked up): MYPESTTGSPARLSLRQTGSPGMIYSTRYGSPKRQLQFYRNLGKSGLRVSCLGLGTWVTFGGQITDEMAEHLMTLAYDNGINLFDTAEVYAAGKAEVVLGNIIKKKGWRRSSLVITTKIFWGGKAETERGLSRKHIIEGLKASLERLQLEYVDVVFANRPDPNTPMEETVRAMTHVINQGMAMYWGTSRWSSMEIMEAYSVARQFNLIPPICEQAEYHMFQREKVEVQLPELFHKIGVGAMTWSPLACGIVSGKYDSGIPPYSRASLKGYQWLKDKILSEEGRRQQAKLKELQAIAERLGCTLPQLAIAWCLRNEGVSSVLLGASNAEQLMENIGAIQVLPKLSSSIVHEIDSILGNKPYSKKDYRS
Alpha-2C adrenergic receptor (Homo sapiens), sequence (P18825 whole entry, looked up): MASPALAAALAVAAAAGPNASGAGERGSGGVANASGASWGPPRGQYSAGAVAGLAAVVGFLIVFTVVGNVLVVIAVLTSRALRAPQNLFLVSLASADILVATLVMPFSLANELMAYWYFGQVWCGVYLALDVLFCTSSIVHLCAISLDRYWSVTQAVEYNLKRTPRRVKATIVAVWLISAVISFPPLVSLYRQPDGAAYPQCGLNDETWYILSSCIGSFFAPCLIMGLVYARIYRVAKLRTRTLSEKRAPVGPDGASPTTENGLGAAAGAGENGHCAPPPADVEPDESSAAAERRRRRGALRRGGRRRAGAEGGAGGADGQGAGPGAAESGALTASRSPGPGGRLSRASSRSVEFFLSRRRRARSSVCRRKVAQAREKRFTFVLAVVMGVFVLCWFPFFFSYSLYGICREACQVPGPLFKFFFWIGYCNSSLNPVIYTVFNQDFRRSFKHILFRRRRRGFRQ

For `c1ccc(-c2cc(CSc3nc4ccccc4[nH]3)on2)cc1`, the cell count [1] was 416, the inhibition [1] was 5.3% (inactive) and the inhibition of aggregation [2] was -43% (inactive). The nuclei count [2] was 99.4%, the inhibition [3] was -68.7% (inactive) and the nuclei count [3] was 116%. For the same molecule, the fluorescence slope [4] was -0.376 (inactive), the NADPH fluorescence slope [5] was -8.1e-05 (inactive) and the slope [6] was 0.00533 (inactive). For the same molecule, the outcome [7] was “inactive”, the inhibition [8] was -0.361% (inactive) and the inhibition [9] was -25% (inactive).
For `CCNc1ccc(S(=O)(=O)C(F)(F)F)cc1NC(=O)C12CCC(CC1)C2`, the cell count [1] was 380, the inhibition [1] was 2.5% (inactive) and the inhibition of aggregation [2] was -4.3% (inactive). For the same molecule, the nuclei count [2] was 108%, the inhibition [3] was -30.6% (inactive) and the nuclei count [3] was 101%. The fluorescence slope [4] was -0.481 (inactive), the NADPH fluorescence slope [5] was -3.1e-05 (inactive) and the slope [6] was 0.0047 (inactive). The outcome [7] was “inactive”, the inhibition [8] was -90% (inactive) and the inhibition [9] was 99.7% (active).
For `CC(C)(C)NS(=O)(=O)c1ccc(CCC(=O)O)cc1`, the cell count [1] was 395, the inhibition [1] was 4.2% (inactive) and the inhibition of aggregation [2] was -0.1% (inactive). For the same molecule, the nuclei count [2] was 82.6%, the inhibition [3] was -68.6% (inactive) and the nuclei count [3] was 110%. The fluorescence slope [4] was -0.456 (inactive), the NADPH fluorescence slope [5] was -4.3e-05 (inactive) and the slope [6] was 0.00422 (inactive). The outcome [7] was “inactive”, the inhibition [8] was 9.55% (inactive) and the inhibition [9] was 4.51% (inactive).
With `CC(=O)Nc1c(O)n(C)c2ccccc12` the cell count [1] was 638, the inhibition [1] was -24.1% (inactive) and the inhibition of aggregation [2] was 4.1% (inactive). The nuclei count [2] was 104%, the inhibition [3] was 25.2% (inactive) and the nuclei count [3] was 100%. For the same molecule, the fluorescence slope [4] was -0.445 (inactive), the NADPH fluorescence slope [5] was 3.6e-05 (inactive) and the slope [6] was 0.00514 (inactive). For the same molecule, the outcome [7] was “inactive”, the inhibition [8] was -8.37% (inactive) and the inhibition [9] was 2.01% (inactive).
For `Nc1ccc(S(=O)(=O)c2cccc(N)c2)cc1`, the cell count [1] was 655, the inhibition [1] was -8.6% (inactive) and the inhibition of aggregation [2] was -8.8% (inactive). For the same molecule, the nuclei count [2] was 81.5%, the inhibition [3] was -2.1% (inactive) and the nuclei count [3] was 108%. For the same molecule, the fluorescence slope [4] was -0.435 (inactive), the NADPH fluorescence slope [5] was -1.3e-05 (inactive) and the slope [6] was 0.00439 (inactive). For the same molecule, the outcome [7] was “inactive”, the inhibition [8] was 15.4% (inactive) and the inhibition [9] was 15.8% (inactive).
In the case of `COc1ccc(S(=O)(=O)Nc2ccccc2SC)cc1C`, the cell count [1] is reported as 664, the inhibition [1] is reported as -7.1% (inactive) and the inhibition of aggregation [2] is reported as 12.2% (inactive). The nuclei count [2] was 102%, the inhibition [3] was -125% (inactive) and the nuclei count [3] was 105%. The fluorescence slope [4] was -0.346 (inactive), the NADPH fluorescence slope [5] was 1.3e-05 (inactive) and the slope [6] was 0.00618 (inactive). The outcome [7] was “inactive”, the inhibition [8] was 12.4% (inactive) and the inhibition [9] was 22.4% (inactive).
With `COC(=O)c1ccc(CSc2nc3ccccc3s2)o1` the cell count [1] was 483, the inhibition [1] was -6.3% (inactive) and the inhibition of aggregation [2] was -4% (inactive). The nuclei count [2] was 126%, the inhibition [3] was -0.4% (inactive) and the nuclei count [3] was 104%. For the same molecule, the fluorescence slope [4] was -0.47 (inactive), the NADPH fluorescence slope [5] was -1.1e-05 (inactive) and the slope [6] was 0.00436 (inactive). For the same molecule, the outcome [7] was “inactive”, the inhibition [8] was -35.6% (inactive) and the inhibition [9] was -50.2% (inactive).
With `Cc1cccc(NC(=O)CCCCCN2C(=O)c3ccccc3C2=O)n1` the cell count [1] was 495, the inhibition [1] was -4.8% (inactive) and the inhibition of aggregation [2] was -19.8% (inactive). The nuclei count [2] was 103%, the inhibition [3] was -68.6% (inactive) and the nuclei count [3] was 167%. For the same molecule, the fluorescence slope [4] was -0.44 (inactive), the NADPH fluorescence slope [5] was -6.5e-05 (inactive) and the slope [6] was 0.00404 (inactive). For the same molecule, the outcome [7] was “inactive”, the inhibition [8] was 15.6% (inactive) and the inhibition [9] was 15.2% (inactive).
For `O=C(Nc1ccc(NC(=O)C2CC2)cn1)c1ccccc1Cl`, the cell count [1] was 745, the inhibition [1] was 2.6% (inactive) and the inhibition of aggregation [2] was -13% (inactive). For the same molecule, the nuclei count [2] was 104%, the inhibition [3] was -79% (inactive) and the nuclei count [3] was 113%. For the same molecule, the fluorescence slope [4] was -0.316 (inactive), the NADPH fluorescence slope [5] was -8e-07 (inactive) and the slope [6] was 0.00552 (inactive). For the same molecule, the outcome [7] was “inactive”, the inhibition [8] was -65.9% (inactive) and the inhibition [9] was -212% (inactive).
For `COCCCN1C(=O)C(=O)/C(=C(/O)c2ccc(OC)cc2)C1c1ccc(O)c(OC)c1` (stereo unspecified), the cell count [1] was 499, the inhibition [1] was -14.9% (inactive) and the inhibition of aggregation [2] was -10% (inactive). For the same molecule, the nuclei count [2] was 101%, the inhibition [3] was 25.3% (inactive) and the nuclei count [3] was 98.6%. The fluorescence slope [4] was -0.39 (inactive), the NADPH fluorescence slope [5] was -2.6e-05 (inactive) and the slope [6] was 0.00521 (inactive). For the same molecule, the outcome [7] was “inactive”, the inhibition [8] was 4.25% (inactive) and the inhibition [9] was -6.14% (inactive).
With `Cc1ccc2[nH]c3c(=O)n(CCCN4CCN(C)CC4)cnc3c2c1` the cell count [1] was 478, the inhibition [1] was 1% (inactive) and the inhibition of aggregation [2] was -13.7% (inactive). The nuclei count [2] was 105%, the inhibition [3] was -36.8% (inactive) and the nuclei count [3] was 115%. The fluorescence slope [4] was -0.38 (inactive), the NADPH fluorescence slope [5] was -2.9e-05 (inactive) and the slope [6] was 0.0053 (inactive). The outcome [7] was “inactive”, the inhibition [8] was 1.24% (inactive) and the inhibition [9] was 22.2% (inactive).
With `CCCNC(=O)N1CCN(S(=O)(=O)c2ccc(C)c(C)c2)CC1` the cell count [1] was 412, the inhibition [1] was -0.4% (inactive) and the inhibition of aggregation [2] was -16.1% (inactive). For the same molecule, the nuclei count [2] was 105%, the inhibition [3] was -28.8% (inactive) and the nuclei count [3] was 103%. For the same molecule, the fluorescence slope [4] was -0.486 (inactive), the NADPH fluorescence slope [5] was -5.4e-05 (inactive) and the slope [6] was 0.00557 (inactive). The outcome [7] was “inactive”, the inhibition [8] was -6.27% (inactive) and the inhibition [9] was -8.98% (inactive).
With `CCOC(=O)n1c(=O)oc2cc(S(=O)(=O)N3CCCCC3)ccc21` the cell count [1] was 419, the inhibition [1] was 14.8% (inactive) and the inhibition of aggregation [2] was -1% (inactive). For the same molecule, the nuclei count [2] was 103%, the inhibition [3] was 35.2% (inactive) and the nuclei count [3] was 81.5%. For the same molecule, the fluorescence slope [4] was -0.294 (inactive), the NADPH fluorescence slope [5] was -1.1e-05 (inactive) and the slope [6] was 0.00583 (inactive). The outcome [7] was “inactive”, the inhibition [8] was 8.09% (inactive) and the inhibition [9] was 16.3% (inactive).

From PubChem BioAssay
